Here are results for 18 molecules from ChEMBL document CHEMBL4152215, “Anti-leishmanial click modifiable thiosemicarbazones: Design, synthesis, biological evaluation and in silico studies” (Eur J Med Chem, 2018).

Data set [1] relates to Leishmania major. Description: Antileishmanial activity against promastigote form of Leishmania major assessed as parasite growth inhibition after 48 hrs by alamar blue assay. In kind it is functional, organism-based. Background: The colour change of resazurin is a common sign of viable cells or microbes.
In data set [2] the test system is Leishmania major. Description: Antileishmanial activity against axenic amastigote form of Leishmania major assessed as parasite growth inhibition after 72 hrs by resazurin dye based assay. Type of data set: functional, organism-based. In a few lines: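 Axenic L. major amastigotes, generated in RPMI-1640 with 10% heat-inactivated FCS, penicillin/streptomycin and L-glutamine, seeded at 2 x 10³ cells/ml onto serially diluted compound (0.04-10 final). Held at 31°C, 5% CO₂, humidified, for 72 h. Resazurin added at 68 h and read at 72 h (ex 530/em 590 nm). IC50 from sigmoidal dose-response curves; mean ± SEM, triplicate experiments in duplicate.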

Data set [3] concerns Leishmania major. Nature of the data set: Potency index, ratio of miltefosine IC50 to compound IC50 for antileishmanial activity axenic amastigote form of Leishmania major. In kind it is functional.
Data set [4] can be described thus: Cytotoxicity against African green monkey Vero cells assessed as reduction in cell viability after 72 hrs by crystal violet staining based assay. The settings on record: chlorocebus sabaeus. An outline of the steps: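 Vero cells seeded at 1×10^5 cells/well in MEM with 5% heat-inactivated FBS. Viability by crystal violet staining; CC50 from concentration-response. At least 3 separate experiments, each in duplicate.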

Data set [5] can be described thus: Selectivity index, ratio of CC50 African green monkey Vero cells to IC50 for promastigote form of Leishmania major. Type of data set: toxicity. Conditions: Vero cells versus Leishmania major promastigotes, read-out: Ratio CC50/IC50. In a few lines: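 Selectivity index calculated as Vero CC50 (72 h crystal violet) divided by promastigote IC50.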
Data set [6] has as its system Mus musculus. Description: Acute toxicity in mouse assessed as effect on body weight at 25 to 125 mg/kg/day, po administered via gavage measured during 3 days post dose. Type of data set: organism-based. The settings on record: in vivo, 72 h. In a few lines: (§1)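 Male mice (25-30 g), six per group, fasted overnight and weighed before dosing. Compound suspended in aqueous 1% gum acacia and given by oral gavage in ascending doses of 25, 50, 75, 100 and 125 mg/kg/day (groups I-V). Vehicle group received gum acacia at up to 1 mL/100 g. Mortality recorded at 24 h and followed for seven days. Spleen, lung, liver and kidney examined.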

The test system of data set [7] is Mus musculus. Description: Acute toxicity in mouse assessed as induction of death at 25 to 125 mg/kg/day, po administered via gavage measured during 3 days post dose. In kind it is organism-based. The settings on record: in vivo, 72 h. An outline of the steps:
as §1

Data set [8] concerns Mus musculus. Description: Acute toxicity in mouse up to 125 mg/kg/day, po administered via gavage measured after 24 hrs and followed up to 7 days. The settings on record: in vivo. Type of data set: organism-based. An outline of the steps:
as §1

The test system of data set [9] is Mus musculus. Nature of the data set: Acute toxicity in mouse assessed as effect on survival up to 75 mg/kg dosed via parenteral route measured up to 7 days. Conditions: in vivo, 168 h. In kind it is organism-based. In a few lines: (§2)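 Groups of six mice dosed by intraperitoneal injection at 5, 10, 25, 50 and 75 mg/kg, with propylene glycol as vehicle and control. Spleen, lung, liver and kidney taken from the 75 mg/kg animals and examined for texture.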

Data set [10] has as its system Mus musculus. Nature of the data set: Acute toxicity in mouse assessed as effect on spleen morphology at 125 mg/kg, po administered via gavage measured after 24 hrs and followed up to 7 days by histopathological analysis. Type of data set: organism-based. The settings on record: in vivo. An outline of the steps:
as §1

In data set [11] the test system is Mus musculus. Nature of the data set: Acute toxicity in mouse assessed as effect on spleen morphology at 75 mg/kg, ip measured up to 7 days by histopathological analysis. In kind it is organism-based. Conditions: in vivo, 168 h. An outline of the steps:
as §2

The subject of data set [12] is Mus musculus. Nature of the data set: Acute toxicity in mouse assessed as effect on lung morphology at 125 mg/kg, po administered via gavage measured after 24 hrs and followed up to 7 days by histopathological analysis. Type of data set: organism-based. The settings on record: in vivo. In a few lines: as §1
In data set [13] the test system is Mus musculus. Nature of the data set: Acute toxicity in mouse assessed as effect on lung morphology at 75 mg/kg, ip measured up to 7 days by histopathological analysis. Type of data set: organism-based. Conditions: in vivo, 168 h. An outline of the steps:
as §2

The test system of data set [14] is Mus musculus. Nature of the data set: Acute toxicity in mouse assessed as effect on liver morphology at 125 mg/kg, po administered via gavage measured after 24 hrs and followed up to 7 days by histopathological analysis. Type of data set: organism-based. Conditions: in vivo. In a few lines:
as §1

Data set [15] relates to Mus musculus. Description: Acute toxicity in mouse assessed as effect on liver morphology at 75 mg/kg, ip measured up to 7 days by histopathological analysis. Conditions: in vivo, 168 h. In kind it is organism-based. In a few lines:
as §2

In data set [16] the test system is Mus musculus. Description: Acute toxicity in mouse assessed as effect on kidney morphology at 125 mg/kg, po administered via gavage measured after 24 hrs and followed up to 7 days by histopathological analysis. Type of data set: organism-based. Conditions: in vivo. An outline of the steps:
as §1

In data set [17] the test system is Mus musculus. Description: Acute toxicity in mouse assessed as effect on kidney morphology at 75 mg/kg, ip measured up to 7 days by histopathological analysis. Type of data set: organism-based. The settings on record: in vivo, 168 h. An outline of the steps:
as §2

Data set [18] deals with Leishmania major. Description: Antileishmanial activity against Leishmania major assessed as parasite survival at 0.25 uM after 48 hrs relative to control. Type of data set: functional. An outline of the steps:
(§3)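 L. major promastigotes in log phase (10⁶ parasites) pre-incubated with folic or folinic acid (20 or 100 µM), washed, resuspended in PBS for 1 h at room temperature, then returned to culture medium in 24-well plates. Compounds added at the fixed concentration, with trimethoprim at 100 µM. Incubated 48 h; living parasites counted per mL against untreated control wells.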

The test system of data set [19] is Leishmania major. Description: Antileishmanial activity against Leishmania major assessed as parasite survival at 0.25 uM after 48 hrs in presence of 20 uM folic acid relative to control. Type of data set: functional. An outline of the steps: as §3
Data set [20] relates to Leishmania major. Nature of the data set: Antileishmanial activity against Leishmania major assessed as parasite survival at 0.25 uM after 48 hrs in presence of 100 uM folic acid relative to control. In kind it is functional. In a few lines: as §3
The test system of data set [21] is Leishmania major. Description: Antileishmanial activity against Leishmania major assessed as parasite survival at 0.25 uM after 48 hrs in presence of 20 uM folinic acid relative to control. In kind it is functional. An outline of the steps: as §3
For data set [22], the system named is Leishmania major. Nature of the data set: Antileishmanial activity against Leishmania major assessed as parasite survival at 0.25 uM after 48 hrs in presence of 100 uM folinic acid relative to control. Type of data set: functional. An outline of the steps: as §3
Data set [23] relates to Leishmania major. Description: Potency index, ratio of miltefosine IC50 to compound IC50 for antileishmanial activity promastigote form of Leishmania major. In kind it is functional.
Data set [24] concerns Leishmania major. Nature of the data set: Antileishmanial activity against Leishmania major assessed as parasite survival at 0.16 uM after 48 hrs relative to control. Type of data set: functional. In a few lines: as §3
Data set [25] deals with Leishmania major. Description: Antileishmanial activity against Leishmania major assessed as parasite survival at 0.16 uM after 48 hrs in presence of 100 uM folic acid relative to control. Type of data set: functional. An outline of the steps:
as §3

For data set [26], the system named is Leishmania major. Description: Antileishmanial activity against Leishmania major assessed as parasite survival at 0.16 uM after 48 hrs in presence of 20 uM folic acid relative to control. In kind it is functional. In a few lines:
as §3

The subject of data set [27] is Leishmania major. Description: Antileishmanial activity against Leishmania major assessed as parasite survival at 0.16 uM after 48 hrs in presence of 20 uM folinic acid relative to control. Type of data set: functional. In a few lines: as §3
Data set [28] has as its system Leishmania major. Description: Antileishmanial activity against Leishmania major assessed as parasite survival at 0.16 uM after 48 hrs in presence of 100 uM folinic acid relative to control. Type of data set: functional. An outline of the steps:
as §3

As for `C#CCOc1ccc(/C=N/NC(N)=S)cc1OC`, the results for the half-inhibitory concentration (IC50) in data set [1] and in [2] were 0.227 µM and 1.4 µM, respectively. Besides, the “Ratio IC50” value in [3] came to 6. Further, the CC50 at 72 h in [4] is 828 µM. For the same molecule, in [5], the selectivity ratio is 3640. The Activity result in data set [6], in data set [7], in data set [8], in data set [9], in [10] and in [11] was “Non-Toxic” each time. Besides, the Activity result in data set [12], in data set [13], in data set [14], in data set [15], in data set [16] and in [17] was “Non-Toxic” in each case. Also, the Activity in [18] is given as 25%; in data set [19], 89%; in data set [20] it was 97%; in data set [21], 90%; in data set [22], 98%.
In the case of `COc1cc(/C=N\NC(N)=S)ccc1OCc1cn(CC(=O)c2ccc(Br)cc2)nn1`, the IC50 stood at 3.97 µM in data set [1] and 5.1 µM in [2].
With `COc1cc(/C=N/NC(N)=S)ccc1OCc1cn(CC(=O)c2ccc(C)cc2)nn1`, the IC50 turned out to be 4.82 µM in [1] and 4.97 µM in [2].
Turning to `COc1ccc(/C=N\NC(N)=S)cc1OCc1cn(CC(=O)c2ccc(Cl)cc2)nn1`, the IC50 in [1] is 0.798 µM; in data set [2], 1.69 µM. Besides, in [3], the “Ratio IC50” value is recorded as 5.
In the case of `COc1cc(/C=N\NC(N)=S)ccc1OCc1cn(CC(=O)c2ccc(Cl)cc2)nn1`, the half-inhibitory concentration (IC50) in [1] was 4.76 µM; in data set [2] it was 5.4 µM.
For the molecule `COc1ccc(/C=N/NC(N)=S)cc1OCc1cn(-c2ccc(S(N)(=O)=O)cc2)nn1`, the 50% inhibitory concentration (IC50) came to 4.38 µM in data set [1] and 4.35 µM in [2].
As to `C/C(=N/NC(N)=S)c1ccc(OCc2cn(CC(=O)c3ccc(Br)cc3)nn2)cc1`, the 50% inhibitory concentration (IC50) in [1] stood at 0.14 µM; in data set [2] it was 1 µM. Further, the “Ratio IC50” value in [3] is 8; in data set [23], 55.6. Also, the cytotoxic concentration (CC50) at 72 h in data set [4] was determined as 509 µM. For the same molecule, the selectivity ratio in data set [5] came out at 3630. Moreover, the Activity result in data set [6], in data set [7], in [8], in data set [9], in data set [10] and in data set [11] was “Non-Toxic” in each case. Further, the Activity entry in data set [12], in [13], in data set [14], in data set [15], in data set [16] and in data set [17] was “Non-Toxic” throughout. In addition, the Activity in data set [24] stood at 23%; in data set [25], 99%; in data set [26], 91%; in data set [27], 90%; in data set [28] it was 99%.
In the case of `COc1ccc(/C=N/NC(N)=S)cc1OCc1cn(CC(=O)c2ccc(F)cc2)nn1`, the IC50 in [1] was 2.52 µM; in [2], 4.83 µM.
For the molecule `C/C(=N/NC(N)=S)c1ccc(OCc2cn(-c3ccc(C(=O)O)cc3)nn2)cc1`, the figures for the IC50 in data set [1] and in [2] were 7.41 µM and 6.04 µM, respectively.
`COc1cc(/C=N/NC(N)=S)ccc1OCc1cn(CC(=O)c2ccc(F)cc2)nn1`: the IC50 in data set [1] was 6.93 µM; in data set [2] it was 6.46 µM.
Consider `COc1ccc(/C=N\NC(N)=S)cc1OCc1cn(CC(=O)c2ccccc2)nn1`, for which the half-inhibitory concentration (IC50) in data set [1] came to 4.4 µM; in [2], 4.38 µM.
As for `COc1ccc(/C=N/NC(N)=S)cc1OCc1cn(CC(=O)c2ccc(C)cc2)nn1`, the concentration for half-maximal inhibition (IC50) in [1] is 0.99 µM; in data set [2], 2.18 µM. For the same molecule, in data set [3], the “Ratio IC50” value was 4.
As for `COc1cc(/C=N/NC(N)=S)ccc1OCc1cn(-c2ccc(C(=O)O)cc2)nn1`, the IC50 in data set [1] stood at 5.74 µM; in data set [2] it was 5.6 µM.
In the case of `COc1ccc(/C=N/NC(N)=S)cc1OCc1cn(-c2ccc(C(=O)O)cc2)nn1`, the figures for the half-maximal inhibitory concentration (IC50) in [1] and in data set [2] were 5 µM and 4.78 µM, respectively.
The corresponding values for `COc1ccc(/C=N\NC(N)=S)cc1OCc1cn(CC(=O)c2ccc(Br)cc2)nn1` are 5.69 µM and 4.48 µM.
As to `COc1cc(/C=N\NC(N)=S)ccc1OCc1cn(CC(=O)c2ccccc2)nn1`, the half-maximal inhibitory concentration (IC50) in [1] was 4.87 µM; in [2] it was 5.39 µM.
As for `C/C(=N/NC(N)=S)c1ccc(OCc2cn(-c3ccc(S(N)(=O)=O)cc3)nn2)cc1`, the half-maximal inhibitory concentration (IC50) in data set [1] was 6.79 µM; in data set [2], 8.26 µM.
`CCCCCCCCCCCCCCCCOP(=O)([O-])OCC[N+](C)(C)C` [MILTEFOSINE]: the concentration for half-maximal inhibition (IC50) in data set [2] was determined as 8.09 µM.

The IC50 is the concentration that gives 50% inhibition. As usually defined, the CC50 is the concentration that lowers cell viability or growth by half.
